Experimental data from different studies.
Protocols differ between the studies behind these lines.
Effect on: enzyme activity
Action: inhibitor
rep main protease: Replicase polyprotein 1ab, main protease (rep, Severe acute respiratory syndrome coronavirus 2, UniProt P0DTD1)
rep papain-like protease: Replicase polyprotein 1ab, papain-like protease (rep, Severe acute respiratory syndrome coronavirus 2, UniProt P0DTD1)

| Compound | target | assay | setting | inhibition [%] |
| --- | --- | --- | --- | --- |
| Oc1cc(O)c2c(c1)OC(c1ccc(O)c(O)c1)C(O)C2 (centres unmarked) | rep main protease | – | 20 µM | 22.6 |
| O=C1C=CC(=O)c2ccccc21 | rep main protease | – | 1 µM | 90.5 |
| COc1ccc2nc(Cl)c(/C=N/c3ccc(-c4nc5ccccc5[nH]4)cc3)cc2c1 | rep papain-like protease | – | 100 µM | 13.5 |
| O=c1cc(-c2ccc(O)cc2)oc2cc(O)c(O)c(O)c12 | rep papain-like protease | – | 50 µM | 65.7 |
| CCc1cscc1C(=O)N1Cc2ccccc2C[C@H]1CNC(=O)c1cccc2[nH]ncc12 | rep main protease | – | 5 µM | 10.8 |
| CC(=O)Nc1ccc(-c2cnc(/N=C\c3cc4ccccc4nc3Cl)s2)cc1 | rep papain-like protease | – | 100 µM | 97.2 |
| Cc1ccc(NC2C=CS(=O)(=O)C2)cc1 (centres unmarked) | rep main protease | – | 20 µM | 2.03 |
| Cc1cc(OCc2ccccc2)c2c(c1)C(=O)C=CC2=O | rep main protease | – | 10 µM | 96.4 |
| O=C(O)[C@H]1O[C@@H](Oc2cc3oc(-c4ccc(O)cc4)cc(=O)c3c(O)c2O)[C@H](O)[C@@H](O)[C@@H]1O | rep main protease | – | 100 µM | 76.8 |
| Cc1cccn2c(=O)c3cc(C(=O)Nc4ccc(N(C)C)cc4)n(C)c3nc12 | rep main protease | – | 10 µM | 8.7 |
| C[C@@H]1O[C@@H](OC[C@H]2O[C@@H](OCCc3ccc(O)c(O)c3)[C@H](OC(=O)/C=C/c3ccc(O)c(O)c3)[C@@H](O)[C@@H]2O)[C@H](O)[C@H](O)[C@H]1O | rep papain-like protease | – | 50 µM | 2.5 |
| CCOC(=O)COc1cc(C)cc2c1C(=O)C=CC2=O | rep main protease | – | 0.1 µM | 29.6 |
| O=C(Oc1cncc(Cl)c1)c1cc2cc(Cl)ccc2[nH]1 | rep main protease | fluorescence | 10 µM, pH 7.2 | 100 |
| O=C(NCc1ccccn1)Nc1csc2ccccc12 | rep main protease | – | 20 µM | -3.23 |
| COc1ccc(/C=C\C(=O)NC(=S)Nc2ccc(S(=O)(=O)NC(N)=O)cc2)cc1OC | rep main protease | – | 100 µg/mL | 0 |
| Cn1c(C(=O)Nc2ccc(Cl)cc2)cc2c(=O)n3ccccc3nc21 | rep main protease | – | 1 µM | 7.4 |
| CCOC(=O)c1ccc(OC(=O)CCCCCNC(=N)N)cc1 | rep main protease | – | 10 µM | 3 |
| O=C(O)Cc1ccc(O)c([N+](=O)[O-])c1 | rep main protease | FRET | 10 µM, 10 min | < 25 |
| Cc1ccc(NC(=O)c2cc3c(=O)n4cccc(C)c4nc3n2C)cc1Cl | rep main protease | – | 100 µM | 37 |
| CN1CCc2cccc3c2[C@H]1Cc1ccc(O)c(O)c1-3 | rep main protease | – | 20 µM | -23 |
| Cn1cc2c(n1)c(=O)n(Cc1ccc(F)cc1)c1nn(Cc3ccccc3)c(=O)n21 | rep main protease | – | 20 µM | 14.9 |
| CC(C)C[C@H](NC(=O)OCc1ccccc1)C(=O)N(C)N(C#N)CCC(N)=O | rep main protease | fluorescence | 50 µM, pH 7.2 | 100 |
| O=C(NC[C@H](NC(=O)c1cncc2sccc12)c1ccc2ccccc2c1)c1cocn1 | rep main protease | – | 5 µM | 19.1 |
